# Active and inactive are the calls of the source. The calls are words filed in the database; no cut-off is given here.
# What was measured:
# Settings in all cases: HEK293
# [1] = target: T1, P2X purinoceptor 3 (Rattus norvegicus) (UniProt P49654); experiment: Activity at rat P2X3 receptor expressed in HEK cells assessed as induction of inward current at 100 uM by patch clamp method; format: cell-based
# T1 sequence (whole entry): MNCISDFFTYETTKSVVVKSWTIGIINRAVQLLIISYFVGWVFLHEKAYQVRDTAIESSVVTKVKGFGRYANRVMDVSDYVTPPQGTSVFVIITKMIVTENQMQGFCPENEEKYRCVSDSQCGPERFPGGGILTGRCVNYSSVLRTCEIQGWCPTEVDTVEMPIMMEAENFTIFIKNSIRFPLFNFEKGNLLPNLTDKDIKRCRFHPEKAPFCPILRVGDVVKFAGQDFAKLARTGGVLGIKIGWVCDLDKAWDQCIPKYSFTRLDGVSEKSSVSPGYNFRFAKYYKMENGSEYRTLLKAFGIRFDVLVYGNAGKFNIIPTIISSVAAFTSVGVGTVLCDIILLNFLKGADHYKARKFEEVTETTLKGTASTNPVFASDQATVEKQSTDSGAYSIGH
# Outline: (§1)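 HEK 293T cells transiently transfected with rat P2X3 (calcium phosphate), recorded 48 h post-transfection by whole-cell patch clamp at -60 mV in HEPES-buffered saline pH 7.4, CsCl pipette. Compound applied at 100 μM by rapid superfusion; inward current compared with averaged control current from ≥3 applications of α,β-meATP 100 μM for 2 s, 5 min apart.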
# [2] = target: T1, P2X purinoceptor 3 (Rattus norvegicus); experiment: Agonist activity at rat P2X3 receptor expressed in HEK cells assessed as induction of inward current at 100 uM by patch clamp method relative to alpha, beta-meATP; format: functional, cell-based; outline: as §1
# [3] = target: T1, P2X purinoceptor 3 (Rattus norvegicus); experiment: Antagonist activity at rat P2X3 receptor expressed in HEK cells assessed as inhibition of alpha, beta-meATP-induced inward current at 100 uM by patch clamp method; format: functional, cell-based; parameters: scale not given: the % may be the effect or the level left
# Outline: (§2)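 Rat P2X3 subunit plasmid transfected (calcium phosphate) into HEK 293T cells, used 48 h later. Whole-cell clamp at -60 mV, fast superfusion; acyclic nucleotide (100 μM) preapplied 20 s, then α,β-meATP 100 μM for 2 s. Peak inward current expressed as % of control α,β-meATP response; n=7 cells, mean ± SEM, paired t or Mann-Whitney test.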
# [4] = target: T1, P2X purinoceptor 3 (Rattus norvegicus); experiment: Activity at rat P2X3 receptor expressed in HEK cells assessed inhibition of alpha, beta-meATP induced response by patch clamp method; format: cell-based; outline: as §2
# [5] = target: T1, P2X purinoceptor 3 (Rattus norvegicus); experiment: Activity at rat P2X3 receptor expressed in HEK cells assessed as depression of amplitude current subsequent response to alpha, beta-meATP by patch clamp method relative to control; format: cell-based; outline: as §2
# [6] = target: T1, P2X purinoceptor 3 (Rattus norvegicus); experiment: Agonist activity at rat P2X3 receptor expressed in HEK cells assessed as induction of alpha, beta-meATP inward current at 100 uM pretreated before alpha, beta-meATP induction by patch clamp method; format: functional, cell-based; outline: as §2
Compound,Activity [1],Activity [2],also measured
CCCCC#Cc1nc(N)c2ncn(CCCCOP(=O)(O)O)c2n1,inactive,inactive,Activity [3]: 20%
Nc1ncnc2c1ncn2CCCCOP(=O)(O)OP(=O)(O)OP(=O)(O)O,–,36%,–
Nc1ncnc2c1ncn2CCCCOP(=O)(O)OP(=O)(O)O,–,32%,–
CCCCC#Cc1nc(N)c2ncn(CCCCOP(=O)(O)OP(=O)(O)OP(=O)(O)O)c2n1,Active,38%,Activity [4]: Active
"Nc1ncnc2c1ncn2[C@@H]1O[C@H](COP(=O)(O)CP(=O)(O)OP(=O)(O)O)[C@@H](O)[C@H]1O (single isomer, unassigned)",Active,–,–
Nc1nc(Cl)nc2c1ncn2CCCCOP(=O)(O)OP(=O)(O)OP(=O)(O)O,–,30%,–
Nc1nc(OCCc2ccccc2)nc2c1ncn2CCCCOP(=O)(O)OP(=O)(O)OP(=O)(O)O,–,Active,–
Nc1nc(OCCc2ccccc2)nc2c1ncn2CCCCOP(=O)(O)O,–,inactive,Activity [3]: 20%
Nc1nc(I)nc2c1ncn2CCCCOP(=O)(O)O,inactive,inactive,Activity [5]: 80%; Activity [3]: 20%
Nc1nc(Cl)nc2c1ncn2CCCCOP(=O)(O)OP(=O)(O)O,–,Active,–
Nc1nc(N)c2ncn(CCCCOP(=O)(O)OP(=O)(O)O)c2n1,Active,Active,–
Nc1nc(N)c2ncn(CCCCOP(=O)(O)OP(=O)(O)OP(=O)(O)O)c2n1,Active,25%,Activity [6]: 17%
Nc1nc(Cl)nc2c1ncn2CCCCOP(=O)(O)O,–,inactive,Activity [3]: 20%
Nc1nc(I)nc2c1ncn2CCCCOP(=O)(O)OP(=O)(O)OP(=O)(O)O,Active,60%,Activity [4]: Active
Nc1nc(N)c2ncn(CCCCOP(=O)(O)O)c2n1,inactive,inactive,Activity [3]: 20%
Nc1nc(OCCc2ccccc2)nc2c1ncn2CCCCOP(=O)(O)OP(=O)(O)O,–,Active,–
Nc1ncnc2c1ncn2CCCCOP(=O)(O)O,–,inactive,–
